Reference: ChEMBL document CHEMBL1157985, “Antiplasmodial and cytotoxic activity of natural bisbenzylisoquinoline alkaloids” (J Nat Prod, 1999)

Key:
Plasmodium falciparum [1] = test: Antiplasmodial activity against chloroquine-sensitive Plasmodium falciparum D6 infected human erythrocytes as [3H]hypoxanthine uptake after 24 hrs; format: functional, organism-based
How it was run: (§1)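 P. falciparum (D6, W2) cultured in type A+ human erythrocytes, RPMI-1640 with NaHCO3, HEPES and 10% heat-inactivated human plasma, 37 °C under 5% O2/5% CO2/90% N2. Infected red cells at 0.5-1.0% parasitemia, 1.0% hematocrit exposed to compound, duplicate seven-point series, 24 h; then 0.5 μCi [3H]hypoxanthine per well for 18 h more. Filter harvest, scintillation counting; IC50 by nonlinear regression versus zero-drug controls.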

[2] = Selectivity index, ratio of ED50 for human KB cells to IC50 for […] Plasmodium falciparum D6; format: functional
[3] = Selectivity index, ratio of ED50 for human KB cells to IC50 for chloroquine-resistant Plasmodium falciparum W2; format: functional
KB = test: Cytotoxicity against human KB cells after 72 hrs by SRB assay; format: functional; conditions: read-out: ED50 (the source's name)
How it was run: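 KB-3 cells grown in DMEM with 10% FBS at 37 °C and 5% CO₂ to 60–70% confluence, then used 1 day after a medium change. Samples were dissolved in DMSO and serially diluted in 10% aqueous DMSO. 5×10⁴ cells were exposed for 72 h at 37 °C, then TCA-fixed, stained with 0.4% SRB and read at 515 nm. Zero-day control was subtracted and values expressed relative to solvent control; ED50 by nonlinear regression.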

Plasmodium falciparum [4] = test: Antiplasmodial activity against chloroquine-resistant Plasmodium falciparum W2 infected human erythrocytes as [3H]hypoxanthine uptake after 24 hrs; format: functional, organism-based; how it was run: as §1

Structure (SMILES)	IC50 (Plasmodium falciparum [1]) [nM]	Selectivity Index [2]	Selectivity Index [3]	EC50 (KB) [nM]	IC50 (Plasmodium falciparum [4]) [nM]
COc1ccc2cc1Oc1ccc(cc1)C[C@H]1c3cc(c(OC)cc3CCN1C)Oc1c(OC)c(OC)cc3c1[C@@H](C2)NCC3	106	95			
COc1cc2c(cc1O)[C@H](Cc1ccc(Oc3cc(C[C@@H]4c5cc(OC)c(OC)cc5CCN4C)ccc3OC)cc1)N(C)CC2	213	>150	>140	> 32100	227
COc1ccc2cc1Oc1ccc(cc1)C[C@H]1c3c(cc(O)c(OC)c3Oc3cc4c(cc3OC)CCN(C)[C@@H]4C2)CCN1C	214	49	21	10500	510
COc1ccc2cc1Oc1ccc(cc1)C[C@@H]1c3c(cc(OC)c(O)c3Oc3cc4c(cc3OC)CCN[C@@H]4C2)CCN1C	106	92	26	9800	375
COc1ccc2cc1Oc1ccc(cc1)C[C@@H]1c3c(cc(OC)c(O)c3Oc3cc4c(cc3OC)CCN(C)[C@@H]4C2)CCN1C	64	64	21	4110	192
COc1ccc(C[C@H]2c3cc(Oc4cc(OC)c(OC)cc4C[C@H]4c5cc(O)c(OC)cc5CCN4C)c(OC)cc3CCN2C)cc1O	61	>490	>180	> 29900	164
COc1cc2c3cc1Oc1c(O)c(OC)cc4c1[C@@H](Cc1ccc(cc1)Oc1cc(ccc1O)C[C@H]3N(C)CC2)N(C)CC4	29	300	82	8600	105
COc1ccc2cc1Oc1ccc(cc1)C[C@H]1c3c(cc(O)c4c3Oc3cc5c(cc3O4)CCN(C)[C@H]5C2)CCN1C	30	200	54	6000	
COc1ccc2cc1Oc1ccc(cc1)C[C@H]1c3c(cc4c(c3Oc3cc5c(cc3OC)CCN[C@@H]5C2)OCO4)CCN1C	79	84	30	6600	219
COc1ccc2cc1Oc1ccc(cc1)C[C@H]1c3c(cc(OC)c(OC)c3Oc3cc4c(cc3OC)CCN[C@@H]4C2)CCN1C	75	130	64	9900	154
COc1ccc2cc1Oc1ccc(cc1)C[C@H]1c3c(cc(OC)c(O)c3Oc3cc4c(cc3OC)CCN(C)[C@H]4C2)CCN1C	48	76	54	3620	67
COc1ccc2cc1Oc1cc3c(cc1OC)CCN(C(C)=O)[C@H]3Cc1ccc(cc1)Oc1c3c(cc4c1[C@@H](C2)N(C)CC4)OCO3	1910		13	13600	1050
COc1cc2c3cc1Oc1c(OC)c(OC)cc4c1[C@H](Cc1ccc(cc1)Oc1cc(ccc1O)C[C@@H]3N(C)CC2)N(C)CC4	42	350	220	15000	67
CCN(CC)CCCC(C)Nc1ccnc2cc(Cl)ccc12 (centres undefined) [CHLOROQUINE]				33700	
COc1cc2c3c4c1Oc1cc5c(cc1O4)[C@H](Cc1ccc(O)c(c1)Oc1ccc(cc1)C[C@@H]3N(C)CC2)N(C)CC5 [COCSULINE]	87	110		10000	502
OC(c1cc(C(F)(F)F)nc2c(C(F)(F)F)cccc12)C1CCCCN1 (centres undefined) [MEFLOQUINE]		465	1080	8430	7.78
